pIC50: −log10 of the molar value.
Tested on: Plasmodium falciparum
Experiment: Antiplasmodial activity against chloroquine-sensitive Plasmodium falciparum 3D7 infected in human O positive erythrocytes after 48 hrs by SYBR green-I based fluorescence assay
Format: functional, organism-based
Conditions: 3D7, 48 h
In short: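 3D7 was cultured at 37 °C, 5% CO₂, in O+ human erythrocytes at 5% hematocrit, in RPMI 1640 with 2% human serum, 0.2% NaHCO₃, 0.5% Albumax II, hypoxanthine and gentamicin. Cultures were sorbitol-synchronized (mostly late rings/early trophozoites). Drugs from DMSO stocks were serially diluted in triplicate wells (final DMSO ≤0.001%) and incubated 48 h. Read-out was SYBR Green I in lysis buffer, 1 h dark RT, ex 485/em 530 nm. EC₅₀ was taken as 50% fluorescence reduction, as the mean of triplicate experiments.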

Row | pIC50 | Compound
1 | < 4.46 | COc1ccccc1CC1(O)c2ccccc2C2=NCCN21 (stereo unspecified)
2 | 5.08 | COc1cccc(CC2(O)c3ccccc3C3=NCCN32)c1 (stereo unspecified)
3 | < 4.46 | Oc1ccc(CC2(O)c3ccccc3C3=NCCN32)cc1 (stereo unspecified)
4 | 4.48 | OC1(Cc2ccc(F)cc2F)c2ccccc2C2=NCCN21 (stereo unspecified)
5 | < 4.46 | OC1(Cc2cc(F)cc(F)c2)c2ccccc2C2=NCCN21 (stereo unspecified)
6 | < 4.46 | Oc1ccc(CC2(O)c3ccccc3C3=NCCN32)cc1Cl (stereo unspecified)
7 | 4.71 | OC1(Cc2cccs2)c2ccccc2C2=NCCN21 (stereo unspecified)
8 | 5.18 | OC1(Cc2ccsc2)c2ccccc2C2=NCCN21 (stereo unspecified)
9 | 4.87 | Cn1c(CC2(O)c3ccccc3C3=NCCN32)cc2ccccc21 (stereo unspecified)
10 | < 4.57 | CSc1ccc(CC2(O)c3ccccc3-c3nc4ccccc4n32)cc1 (stereo unspecified)
11 | 4.81 | CSc1ccc(CC2(O)c3ccccc3-c3nc4cc(C)ccc4n32)cc1 (stereo unspecified)
12 | < 4.52 | OC1(Cc2ccc3ccccc3c2)c2ccccc2-c2nc3ccccc3n21 (stereo unspecified)
13 | 4.82 | OC1(Cc2ccccc2Cl)c2ccccc2C2=NCCN21 (stereo unspecified)
14 | 7.22 | CSc1ccc(CC2(O)c3ccccc3C3=NCCN32)cc1 (stereo unspecified)
15 | 5.38 | OC1(Cc2ccc(F)cc2)c2ccccc2C2=NCCN21 (stereo unspecified)
16 | 5.06 | OC1(Cc2ccc(Cl)cc2Cl)c2ccccc2C2=NCCN21 (stereo unspecified)
17 | 4.79 | OC1(Cc2cccc3ccccc23)c2ccccc2C2=NCCN21 (stereo unspecified)
18 | 6.62 | COc1ccc(CC2(O)c3ccccc3C3=NCCN32)cc1 (stereo unspecified)
19 | 4.56 | COc1ccc(CC2(O)c3ccccc3C3=NCCN32)cc1OC (stereo unspecified)
20 | 5.66 | OC1(Cc2ccc3c(c2)OCO3)c2ccccc2C2=NCCN21 (stereo unspecified)
21 | 4.42 | OC1(Cc2ccccc2)c2ccccc2C2=NCCN21 (stereo unspecified)
22 | 5.83 | COc1cc(CC2(O)c3ccccc3C3=NCCN32)cc(OC)c1OC (stereo unspecified)
23 | 4.86 | CSc1ccc(C=C2c3ccccc3C(=O)N2c2cc(Cl)ccc2N)cc1 (mixture of isomers)
24 | 5.00 | Nc1ccc(Cl)cc1N1C(=O)c2ccccc2C1=Cc1ccc2ccccc2c1 (mixture of isomers)

Row | Compound | pIC50
25 | OC1(Cc2ccc3ccccc3c2)c2ccccc2C2=NCCN21 (stereo unspecified) | 7.22
26 | OC1(Cc2ccc(Cl)c(Cl)c2)c2ccccc2C2=NCCN21 (stereo unspecified) | 6.52

Tested on: Plasmodium falciparum
Experiment: Ratio of chloroquine IC50 to Compound IC50 for chloroquine-sensitive Plasmodium falciparum 3D7
Format: functional
Conditions: not given

Row | Compound | Ratio IC50
27 | COc1ccccc1CC1(O)c2ccccc2C2=NCCN21 (stereo unspecified) | <1
28 | COc1cccc(CC2(O)c3ccccc3C3=NCCN32)c1 (stereo unspecified) | <1
29 | Oc1ccc(CC2(O)c3ccccc3C3=NCCN32)cc1 (stereo unspecified) | <1
30 | OC1(Cc2ccc(F)cc2F)c2ccccc2C2=NCCN21 (stereo unspecified) | <1
31 | OC1(Cc2cc(F)cc(F)c2)c2ccccc2C2=NCCN21 (stereo unspecified) | <1
32 | Oc1ccc(CC2(O)c3ccccc3C3=NCCN32)cc1Cl (stereo unspecified) | <1
33 | OC1(Cc2cccs2)c2ccccc2C2=NCCN21 (stereo unspecified) | <1
34 | OC1(Cc2ccsc2)c2ccccc2C2=NCCN21 (stereo unspecified) | <1
35 | Cn1c(CC2(O)c3ccccc3C3=NCCN32)cc2ccccc21 (stereo unspecified) | <1
36 | CSc1ccc(CC2(O)c3ccccc3-c3nc4ccccc4n32)cc1 (stereo unspecified) | <1
37 | CSc1ccc(CC2(O)c3ccccc3-c3nc4cc(C)ccc4n32)cc1 (stereo unspecified) | <1
38 | OC1(Cc2ccc3ccccc3c2)c2ccccc2-c2nc3ccccc3n21 (stereo unspecified) | <1
39 | OC1(Cc2ccc3ccccc3c2)c2ccccc2C2=NCCN21 (stereo unspecified) | 16.7
40 | OC1(Cc2ccccc2Cl)c2ccccc2C2=NCCN21 (stereo unspecified) | <1
41 | CSc1ccc(CC2(O)c3ccccc3C3=NCCN32)cc1 (stereo unspecified) | 16.7
42 | OC1(Cc2ccc(Cl)c(Cl)c2)c2ccccc2C2=NCCN21 (stereo unspecified) | 3.3
43 | OC1(Cc2ccc(F)cc2)c2ccccc2C2=NCCN21 (stereo unspecified) | <1
44 | OC1(Cc2ccc(Cl)cc2)c2ccccc2C2=NCCN21 (stereo unspecified) | 8.3
45 | OC1(Cc2ccc(Cl)cc2Cl)c2ccccc2C2=NCCN21 (stereo unspecified) | <1
46 | OC1(Cc2cccc3ccccc23)c2ccccc2C2=NCCN21 (stereo unspecified) | <1
47 | COc1ccc(CC2(O)c3ccccc3C3=NCCN32)cc1 (stereo unspecified) | 4.2
48 | COc1ccc(CC2(O)c3ccccc3C3=NCCN32)cc1OC (stereo unspecified) | <1
49 | OC1(Cc2ccc3c(c2)OCO3)c2ccccc2C2=NCCN21 (stereo unspecified) | <1
50 | OC1(Cc2ccccc2)c2ccccc2C2=NCCN21 (stereo unspecified) | <1
51 | COc1cc(CC2(O)c3ccccc3C3=NCCN32)cc(OC)c1OC (stereo unspecified) | <1
52 | CSc1ccc(C=C2c3ccccc3C(=O)N2c2cc(Cl)ccc2N)cc1 (mixture of isomers) | <1
53 | Nc1ccc(Cl)cc1N1C(=O)c2ccccc2C1=Cc1ccc2ccccc2c1 (mixture of isomers) | <1

Tested on: not listed separately
Experiment: Intestinal absorption in human
Format: ADME, organism-based
Conditions: in vivo, read-out: HIA

Row | Fa [%] | Compound
54 | > 95 | CSc1ccc(CC2(O)c3ccccc3C3=NCCN32)cc1 (stereo unspecified)
55 | > 95 | OC1(Cc2ccc(Cl)cc2)c2ccccc2C2=NCCN21 (stereo unspecified)
56 | > 95 | COc1ccc(CC2(O)c3ccccc3C3=NCCN32)cc1 (stereo unspecified)
57 | > 95 | OC1(Cc2ccc3c(c2)OCO3)c2ccccc2C2=NCCN21 (stereo unspecified)
58 | > 95 | COc1cc(CC2(O)c3ccccc3C3=NCCN32)cc(OC)c1OC (stereo unspecified)

Row | Compound | Fa [%]
59 | OC1(Cc2ccc3ccccc3c2)c2ccccc2C2=NCCN21 (stereo unspecified) | > 95
60 | OC1(Cc2ccc(Cl)c(Cl)c2)c2ccccc2C2=NCCN21 (stereo unspecified) | > 95

Tested on: not listed separately
Experiment: Plasma protein binding in human
Format: ADME, organism-based
Conditions: not given

Row | fraction unbound | Compound
61 | > 0.1 | CSc1ccc(CC2(O)c3ccccc3C3=NCCN32)cc1 (stereo unspecified)
62 | > 0.1 | OC1(Cc2ccc(Cl)cc2)c2ccccc2C2=NCCN21 (stereo unspecified)
63 | > 0.1 | COc1ccc(CC2(O)c3ccccc3C3=NCCN32)cc1 (stereo unspecified)
64 | > 0.1 | OC1(Cc2ccc3c(c2)OCO3)c2ccccc2C2=NCCN21 (stereo unspecified)
65 | > 0.1 | COc1cc(CC2(O)c3ccccc3C3=NCCN32)cc(OC)c1OC (stereo unspecified)

Row | Compound | fraction unbound
66 | OC1(Cc2ccc3ccccc3c2)c2ccccc2C2=NCCN21 (stereo unspecified) | > 0.1
67 | OC1(Cc2ccc(Cl)c(Cl)c2)c2ccccc2C2=NCCN21 (stereo unspecified) | > 0.1

Tested on: not listed separately
Experiment: Cytotoxicity against african green monkey CV1 cells
Format: cell-based, CV-1
Conditions: chlorocebus aethiops

Row | Compound | CC50 [µM]
68 | CSc1ccc(CC2(O)c3ccccc3C3=NCCN32)cc1 (stereo unspecified) | > 24
69 | OC1(Cc2ccc(Cl)cc2)c2ccccc2C2=NCCN21 (stereo unspecified) | > 16
70 | OC1(Cc2cccc3ccccc23)c2ccccc2C2=NCCN21 (stereo unspecified) | > 15
71 | COc1ccc(CC2(O)c3ccccc3C3=NCCN32)cc1OC (stereo unspecified) | > 30
72 | OC1(Cc2ccc3c(c2)OCO3)c2ccccc2C2=NCCN21 (stereo unspecified) | > 32

Tested on: Plasmodium berghei
Experiment: Antimalarial activity against Plasmodium berghei NK65 infected in Swiss mouse assessed as inhibition of parasitemia at 50 mg/kg, ip administered 2 hrs postinfection daily for 4 days measured on day 5
Format: functional
Conditions: route intraperitoneal
In short: (§1)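 Swiss male mice (20 ± 2 g) were infected on day 0 with 10⁷ parasitized cells, in groups of five. Dosing was i.p. at 50 or 25 mg/kg/day from day 0 (2 h post-infection) to day 3. Parasitemia on day 4 was counted from Giemsa-stained tail thin smears (≥9000 RBC, 1000×). Results were compared with untreated and CQ 5 mg/kg/day controls, and % inhibition was calculated relative to untreated parasitemia.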

Row | Compound | inhibition in vivo at 50 mg/kg [%]
73 | CSc1ccc(CC2(O)c3ccccc3C3=NCCN32)cc1 (stereo unspecified) | 84
74 | OC1(Cc2ccc(Cl)cc2)c2ccccc2C2=NCCN21 (stereo unspecified) | 7
75 | COc1ccc(CC2(O)c3ccccc3C3=NCCN32)cc1 (stereo unspecified) | 23
76 | OC1(Cc2ccc3c(c2)OCO3)c2ccccc2C2=NCCN21 (stereo unspecified) | 53
77 | COc1cc(CC2(O)c3ccccc3C3=NCCN32)cc(OC)c1OC (stereo unspecified) | < 5

Tested on: Mus musculus
Experiment: Toxicity in Plasmodium berghei NK65 infected in Swiss mouse assessed as mouse mortality at 50 mg/kg, ip administered 2 hrs postinfection daily for 4 days measured on day 5
Format: organism-based
Set-up: dose 50 mg/kg, route intraperitoneal
Conditions: in vivo
In short: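 Swiss male mice (20 ± 2 g) were infected on day 0 with 10⁷ parasitized cells and kept in groups of five. Compound was given i.p. at 50 mg/kg/day, starting 2 h after infection on day 0 and continuing through day 3. Untreated (blank) and chloroquine (5 mg/kg/day) groups served as controls.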

Row | Compound | Activity
78 | OC1(Cc2ccc3ccccc3c2)c2ccccc2C2=NCCN21 (stereo unspecified) | Toxic
79 | OC1(Cc2ccc(Cl)c(Cl)c2)c2ccccc2C2=NCCN21 (stereo unspecified) | Toxic

Tested on: Plasmodium berghei
Experiment: Antimalarial activity against Plasmodium berghei NK65 infected in Swiss mouse assessed as inhibition of parasitemia at 25 mg/kg, ip administered 2 hrs postinfection daily for 4 days measured on day 5
Format: functional
Conditions: route intraperitoneal
In short: as §1

Row | Compound | inhibition in vivo at 25 mg/kg [%]
80 | OC1(Cc2ccc3ccccc3c2)c2ccccc2C2=NCCN21 (stereo unspecified) | 87
81 | OC1(Cc2ccc(Cl)c(Cl)c2)c2ccccc2C2=NCCN21 (stereo unspecified) | 19

From ChEMBL document CHEMBL1833920, “Antimalarial activity of imidazo[2,1-a]isoindol-5-ol derivatives and related compounds” (Eur J Med Chem, 2011)
